Assay results of several laboratories.
Protocols differ between the studies behind these lines.
Target: Atypical kinase COQ8B, mitochondrial (COQ8B, Homo sapiens, UniProt Q96D53)
Sequence (Q96D53 1-544, as in one of the studies): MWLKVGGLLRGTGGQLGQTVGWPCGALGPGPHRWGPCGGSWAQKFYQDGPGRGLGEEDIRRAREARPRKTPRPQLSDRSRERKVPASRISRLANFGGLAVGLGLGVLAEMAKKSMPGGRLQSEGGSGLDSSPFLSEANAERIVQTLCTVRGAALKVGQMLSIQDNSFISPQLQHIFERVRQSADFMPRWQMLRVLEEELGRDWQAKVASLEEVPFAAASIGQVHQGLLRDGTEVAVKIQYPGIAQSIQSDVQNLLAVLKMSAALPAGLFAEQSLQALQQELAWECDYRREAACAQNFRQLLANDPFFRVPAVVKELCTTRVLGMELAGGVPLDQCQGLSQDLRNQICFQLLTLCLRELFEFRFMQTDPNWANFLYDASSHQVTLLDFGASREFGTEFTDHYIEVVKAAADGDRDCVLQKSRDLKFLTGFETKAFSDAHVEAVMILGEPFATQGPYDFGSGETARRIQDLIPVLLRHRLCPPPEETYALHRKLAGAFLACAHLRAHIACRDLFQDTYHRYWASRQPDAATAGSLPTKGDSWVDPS

| SMILES | test | setting | remaining binding [%] |
| --- | --- | --- | --- |
| C[C@@H](c1ccc(-n2cnc3c(N)ncnc32)cc1)N1CCc2nn(C)c(Cc3ccccc3)c2C1=O | binding, competition with immobilised ligand | 0.1 µM | 80 |
| CN(C)c1ncc(F)c(-c2cnn3ncccc23)n1 | binding | 1 µM | 73 |
| C=CC(=O)N1CCC(C(=O)NCC(=O)N2CCN(c3nc(-c4cnc(N)nc4C(F)F)nc(N4CCOCC4)n3)CC2)CC1 | binding, competition with immobilised ligand | 1 µM | 100 |
| CNC(=O)Nc1ccc2c(c1)[C@@]1(CC2)OC(=O)N(CC(=O)N(Cc2ccc(F)cc2)[C@@H](C)C(F)(F)F)C1=O | cell-free assay, competition with immobilised ligand | 1 µM | 95 |
| COc1ncc2cc3ccccc3nc2c1C#N | cell-free assay, competition with immobilised ligand | 5 µM | 100 |
| CCN1CCN(Cc2ccc(C(=O)Nc3ccc(C)c(Oc4ccc5c(c4)CC(=O)N5)c3)cc2C(F)(F)F)CC1 | binding, competition with immobilised ligand | 1 µM | 80 |
| C[C@@H]1CN(c2cc(-c3n[nH]c4ccc(OC5(C)CC5)cc34)ncn2)C[C@H](C)O1 | cell-free assay, competition with immobilised ligand | 0.1 µM | 72 |
| O=C(c1ccc(Nc2ncc(Cl)c(-c3ccc(Cl)s3)n2)cc1)N1CCC(N2CCCC2)CC1 | binding, competition with immobilised ligand | 1 µM | 21 |
| O=C(NCCCC1CCCCC1)c1ccc(CNC(=O)c2cnn(-c3ccccc3)c2C(F)(F)F)cc1 | cell-free assay, competition with immobilised ligand | 0.1 µM | 100 |
| CN(CCCC(F)(F)F)c1nccc(-c2cnn3ncccc23)n1 | binding | 1 µM | 84 |
| O=C(Nc1ccc(Oc2ccc(F)cc2)cc1)N1CCc2ncccc2[C@H]1c1ccc(F)cc1 | cell-free assay, competition with immobilised ligand | 1 µM | 92 |
| Cc1cnn2ncc(-c3ccnc(N(C)C)n3)c2c1 | binding | 1 µM | 81 |
| COCCOc1nc(-c2ccc(Cl)nc2)nc2c1CN(C(=O)c1ncn3ccccc13)CC2 | cell-free assay, competition with immobilised ligand | 0.1 µM | 100 |
| C[C@@H]1CCN(c2nccc(-c3cnn4ncccc34)n2)C1 | binding | 1 µM | 89 |
| O=C(c1ccc(Nc2ncc(Cl)c(-c3cc4ccccc4s3)n2)cc1)N1CCC(N2CCCC2)CC1 | binding, competition with immobilised ligand | 1 µM | 44 |
| CCS(=O)(=O)c1cc2cc(C[C@@](O)(CC(C)(C)c3ccc(F)cc3C(N)=O)C(F)(F)F)[nH]c2cn1 | cell-free assay, competition with immobilised ligand | 1 µM | 100 |
| COc1ccnn2ncc(-c3ccnc(N(C)C)n3)c12 | binding | 1 µM | 96 |
| O=C(NCCCN1CCOCC1)c1ccc(Nc2ncc(Cl)c(-c3ccc(Cl)s3)n2)cc1 | binding, competition with immobilised ligand | 1 µM | 34 |
| CC1CCCN1c1nccc(-c2cnn3ncccc23)n1 (stereo not shown) | binding | 1 µM | 68 |
| COc1cnc(Nc2cccc(S(N)(=O)=O)c2)nc1N1CCN(c2ccccc2)C(=O)C1 | binding, competition with immobilised ligand | 1 µM | 100 |
| N[C@@H]1CCN(c2nccc(-c3cnn4ncccc34)n2)C1 | binding | 1 µM | 100 |
| O=C(Nc1c[nH]nc1C(=O)NC1CCNCC1)c1cc(F)cc(F)c1 | binding, competition with immobilised ligand | 1 µM | 100 |
